Results collected from several papers.
Lines come from different studies, so protocols differ.
HTR3A: 5-hydroxytryptamine receptor 3A (HTR3A, Homo sapiens, UniProt P46098)
NR1H3: Oxysterols receptor LXR-alpha (NR1H3, Homo sapiens, UniProt Q13133)
OPRD1: Delta-type opioid receptor (OPRD1, Homo sapiens, UniProt P41143)

SMILES	target	read-out	mode	method	endpoint	result
Cc1cnc(-c2ccc(-c3ccc(NC(=O)Nc4c(F)cc(F)cc4F)cc3F)c3c2C(=O)NC3)[nH]1	STE20-like serine/threonine-protein kinase (SLK, Homo sapiens, UniProt Q9H2G2)	binding		competition with immobilised ligand	Kd	0.0003 µM
CCn1c(-c2nc3cc(C(=O)N4CCC[C@@H](N)C4)cc(OC)c3n2C)cc2cccnc21	HTR3A	calcium signal	agonist		EC50	> 50.1 µM
CC1=C(/C=C/C2=CCC[C@]3(C)[C@@H]([C@H](C)CCCC(C)(C)O)CC[C@@H]23)C[C@@H](O)CC1	NR1H3	coactivator recruitment	agonist	TR-FRET	EC50	0.01 to 0.1 µM
CCCCN1CCC(COC(=O)c2ccc(N)c(OCF)c2)CC1	HTR3A	cell-free assay		radioligand	Ki	> 10 µM
CNc1nc(C#Cc2ccc(Cl)s2)nc2c1ncn2[C@H]1[C@H](O)[C@H](O)[C@]2(C(=O)OCCC(C)C)C[C@H]12	OPRD1	ligand displacement		radioligand	Ki	> 10 µM
CC1=C(/C=C/C2=CCC[C@@]3(C)[C@H]2CC[C@@H]3[C@@](C)(O)CCCC(C)C)C[C@@H](O)CC1	NR1H3	coactivator recruitment	agonist	TR-FRET	EC50	0.01 to 0.1 µM
CNC(=O)[C@@]12C[C@@H]1[C@@H](n1cnc3c(NC)nc(C#Cc4ccc(F)c(F)c4)nc31)[C@H](O)[C@@H]2O	OPRD1	ligand displacement		radioligand	Ki	> 10 µM
N#Cc1ccc(COc2cccc(C3CCN(Cc4nc5ccc(C(=O)O)cc5n4C[C@@H]4CCO4)CC3)n2)c(F)c1	Gastric inhibitory polypeptide receptor (GIPR, Homo sapiens, UniProt P48546)	cAMP	agonist		EC50	> 10 µM
CCn1c(-c2nc3ccc(C(=O)N4CCCC(N)C4)cc3n2C)cc2ccccc21 (stereo not shown)	HTR3A	calcium signal	agonist		EC50	> 50.1 µM
O[C@@H]1[C@H](O)[C@@H]2C[C@@H]2[C@H]1n1cnc2c(NCC(c3ccccc3)c3ccccc3)nc(C#Cc3ccccc3)nc21	OPRD1	ligand displacement		radioligand	Ki	> 10 µM
